Broadly, the Ki is a dissociation constant, usually derived from enzyme kinetics or from competition with a known ligand. Low values mean higher affinity, high ones lower affinity.

In BindingDB's records for doi:10.1021/jm990942i (University of Montpellier, 2000) one finds Ki data, which are given here for two compounds.

In the experiment the target is Gastrin-releasing peptide receptor (Rattus norvegicus, UniProt P52500). Nature of the experiment: In vitro binding affinity against bombesin / GRP receptors on rat pancreatic acini. Summed up:
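Male Wistar rat dispersed pancreatic acini (about 1 mg/mL protein) incubated 60 min at 37 °C with 20 pM (3-[125I]iodotyrosyl15)GRP and varying analogue; pellet centrifuged at 10000g, washed twice, counted. Nonspecific binding with 10 μM unlabeled BN. Specific binding as %, mean ± SD of three experiments in duplicate.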

Sequence of Gastrin-releasing peptide receptor (P52500 whole entry N28S): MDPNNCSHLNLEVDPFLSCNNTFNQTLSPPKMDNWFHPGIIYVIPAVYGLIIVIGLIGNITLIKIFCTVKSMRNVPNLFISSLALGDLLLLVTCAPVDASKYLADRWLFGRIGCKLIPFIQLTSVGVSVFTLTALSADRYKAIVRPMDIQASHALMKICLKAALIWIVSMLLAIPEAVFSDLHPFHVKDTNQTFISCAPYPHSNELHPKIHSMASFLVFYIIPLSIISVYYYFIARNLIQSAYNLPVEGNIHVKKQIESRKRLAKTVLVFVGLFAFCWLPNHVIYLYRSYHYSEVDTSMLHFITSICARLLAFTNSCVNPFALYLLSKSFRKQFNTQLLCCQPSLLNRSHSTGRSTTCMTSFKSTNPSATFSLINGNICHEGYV

Regarding `CC(C)CC(NC(=O)C(CC(C)C)NC(=O)C(Cc1cnc[nH]1)NC(=O)[C@H](Cc1ccccc1)N1CC[C@H](NC(=O)C(C)NC(=O)C(Cc2c[nH]c3ccccc23)NC(=O)C(CCC(N)=O)NC(=O)[C@H](N)Cc2ccccc2)C1=O)C(N)=O` (some centres not stated) [Bombesin analogues], the inhibition constant Ki was > 1 µM. As for `CC(C)CC(NC(=O)C(CC(C)C)NC(=O)C(Cc1cnc[nH]1)NC(=O)Cn1c(=O)n(CCNC(=O)C(Cc2c[nH]c3ccccc23)NC(=O)C(CCC(N)=O)NC(=O)[C@H](N)Cc2ccccc2)c(=O)c2ccccc21)C(N)=O` (some centres not stated) [Bombesin analogues], the Ki is > 1 µM.
